Reference: ChEMBL document CHEMBL1121552, “Glycolipids as potential immunologic adjuvants” (1980)
Calls of active or inactive are those of the source. No cut-off for these calls is given here.

Key:
Assay type in all cases: functional
[1] = species: Mus musculus; test: Geometric mean titer of mice receiving 5 ug compound along with vaccine was determined after 21 days
How it was run: (§1)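 ICR/Ha mice, groups of eight, were injected with an influenza hemagglutinin antigen vaccine plus adjuvant. Hemagglutination-inhibition antibody was assayed in sera taken 21 days post-injection. Titer is the reciprocal of the serum dilution, reported as the group geometric mean.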

[2] = species: Mus musculus; test: Mitogenic activity is evaluated in vitro against splenocyte culture from C58 mice; NA means no activity
How it was run: (§2)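 Washed splenocytes from C58 mice were plated at 6 x 10^5 viable lymphocytes per well in RPMI 1640 with 10% fetal calf serum. Compound dilutions were added with Con A, E. coli LPS, or medium alone and incubated at 37 °C for 3-4 days. [3H]thymidine was then added, and cells were harvested 4 h later. Counts are geometric means of four replicate wells.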

[3] = species: Mus musculus; test: Geometric mean titer of mice receiving 50 ug compound along with vaccine was determined after 21 days; how it was run: as §1
[4] = species: Mus musculus; test: Mitogenic activity is evaluated in vitro against splenocyte culture from C58 mice; mitogenic; how it was run: as §2

SMILES	Activity [1]	Activity [2]	Activity [3]	Activity [4]
CC1OC(SCCC23C[C@H]4C[C@@H](C2)C[C@@H](C3)C4)C(O)C(O)C1O (stereo partly specified)	47.57			
CC(C)CCCC(C)C1CCC2C3CC=C4CC(OCCCCCCSC5OC(C)C(O)C(O)C5O)CCC4(C)C3CCC12C (stereo unspecified)	28.28	inactive		
CCCCCCCC/C=C\CCCCCCCCSC1OC(C)C(O)C(O)C1O (stereo unspecified)	61.69			
CC1OC(SCCCc2ccc(C(F)(F)C(F)(F)c3ccccc3)cc2)C(O)C(O)C1O (stereo unspecified)	33.64			
CC(C)CCCC(C)C1CCC2C3CC=C4CC(OCCC#CCCSC5OC(C)C(O)C(O)C5O)CCC4(C)C3CCC12C (stereo unspecified)		inactive	33.64	
CC(=O)N[C@H]1C(O)O[C@H](CO)[C@@H](O)[C@@H]1O[C@H](C)C(=O)N[C@@H](C)C(=O)N[C@H](CCC(=O)O)C(N)=O (stereo partly specified) [MURAMYL DIPEPTIDE]			40	Mitogenic
CC(C)CCC[C@@H](C)[C@H]1CC[C@H]2[C@@H]3CC=C4C[C@@H](OCCCCCCS[C@@H]5O[C@@H](CO)[C@@H](O[C@@H]6O[C@@H](CO)[C@H](O)[C@H](O)[C@@H]6O)[C@H](O)[C@@H]5O)CC[C@]4(C)[C@H]3CC[C@]12C		inactive	40	
